The values that follow come from the RNAGym collection of RNA variant scans (doi:10.1038/nmeth.2970).

B1: NELF-E aptamer (parent)
chain: CCCAACGACUGCCGAGCGAGAUUACGCUUGAGCGCCCCACUGAGGAUGCCCACGGGCGAUUGGGGCACGG

This data set covers variants of B1. Description: HiTS-RAP. The conditions noted are these: with NELF-E (Drosophila). In outline: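 Aptamer DNA templates bearing a T7 promoter and a ter site were sequenced on an Illumina GAIIx flowcell. T7 RNA polymerase then transcribed them in situ, and GST-Tus halted transcription over 30 minutes at 37°C. After a 30-minute room-temperature equilibration with NELF-E-mOrange at 0.064 to 1000 nM in HEPES binding buffer, clusters were imaged, using only the first binding curve. Intensities normalised to sequencing intensity were averaged per sequence and fitted with weighted Hill fits to give Kd, retaining only fits whose variance stayed under 1,000,000.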
As for C12U A24G, the Kd (usually the concentration at which binding is half-saturated) came out at 5.74 nM. Consider C13G A39G, for which the Kd was 9.58 nM. With C13G A39U the figure was 19 nM. With C12U G14U the figure was 8.16 nM; with C12A U22G, 4.37 nM. With C12G C40U the figure was 126 nM; with C12G A43G, 26.1 nM; with C13G C37A, 21.7 nM. For C13G C37U, the Kd turned out to be 10.3 nM.

As for C13G C37G, the Kd is 6.46 nM. Under G14A G55U stands 8.79 nM; under C13G A52U, 16.9 nM. With C13G A52G the figure was 4.96 nM. Under C13G G32A stands 4.64 nM; under C13G U29A, 4.9 nM; under C13G U29C, 4.94 nM. Consider C13G U29G, for which the Kd worked out at 4.95 nM. With G14U A39G the figure was 9.72 nM; with G14U A39U, 32.5 nM; with C12G C25G, 4.47 nM. C12G A31G: the Kd turned out to be 7.14 nM. Under C13G C27U stands 4.45 nM. C13G A19G: the Kd was 5.43 nM.

Take C13G A19U: the Kd is 4.52 nM. Under G11U G62A stands 19.7 nM; under G11U G42A, 55.9 nM; under C13G G42U, 5.35 nM. Under C13G G42A stands 49 nM. For G11U U41G, the Kd came out at 6.22 nM. Consider C12G C57U, for which the Kd was found to be 6.51 nM.

With C12G U23C, the Kd worked out at 3.97 nM. For C12G U23G, the Kd was 5.85 nM. Take G11U U28C: the dissociation constant Kd was 9.24 nM. Under C12G A67G stands 6.86 nM.

C12G A67U: the Kd is 7.12 nM.

For the variant G14A A31G, the Kd came to 5.95 nM. For the variant C13U G54A, the Kd was 8.87 nM. With C13U A31G, the Kd worked out at 5.17 nM.

Regarding C12G G56U, the Kd came to 6.08 nM. Under C13A U29G stands 5.66 nM. With C13G C66U the figure was 5.32 nM. With C12U U23G the figure was 5.04 nM.

Consider G14U A31G, for which the equilibrium dissociation constant (Kd) is 7.27 nM. As to G11U G56A, the Kd came to 10.8 nM. Under G11U A67G stands 6.41 nM.

As to G11U A67U, the Kd is 9.06 nM. With C12U A19G the figure was 5.36 nM; with G14U A46G, 57.2 nM. Under C13U U29G stands 5.14 nM; under G11U G65U, 7.6 nM; under G11U G65A, 5.5 nM. With C13G G65U, the Kd is 6.4 nM. Under C13G G65A stands 5.31 nM; under G11U G63A, 19.4 nM. Take G11U G63U: the Kd worked out at 8.25 nM. Consider C13G C51U, for which the Kd stood at 6.36 nM. With C12U U22G the figure was 5.99 nM. As to G11U A24G, the Kd stood at 5.82 nM. With G11U A24U, the Kd came out at 5.45 nM. With G11U G30A the figure was 5.79 nM; with C13G C36G, 6.08 nM. With C13G C36U the figure was 7.49 nM; with G14A C33U, 6.15 nM; with G14A A21G, 6.08 nM.

With C12G A15U, the Kd came to 6.36 nM.

With C12G A15G, the dissociation constant (Kd) was determined as 6.14 nM.

As to G11U A39U, the Kd was found to be 21.3 nM.

As to G11U A39G, the Kd is 11.4 nM. For C13G U41C, the Kd stood at 64.2 nM.

In the case of C13G U41A, the Kd was found to be 83.4 nM.

C13G U41G: the Kd is 5.26 nM.

Consider C12U C13U, for which the equilibrium dissociation constant (Kd) is 3.39 nM.

For C12U C13G, the Kd came out at 5.4 nM.

As to C13G, the Kd is 4.88 nM.

Consider C13U, for which the Kd was found to be 4.41 nM. Under C13A stands 5.28 nM; under C13G G34U, 5.43 nM; under C13G G34A, 8.12 nM. As for C13G G45U, the Kd was 6.75 nM.

For the variant G14A C17G, the Kd turned out to be 5.98 nM. As for G14A C17U, the Kd was 5.62 nM. On to C12G C37G, for which the Kd is 7.38 nM. With C12G C37U the figure was 16.6 nM; with C13U G16U, 6.59 nM; with G11U U22G, 6.4 nM.

G11U A31U: the Kd is 6.12 nM. On to G11U A31G, for which the dissociation constant Kd was 7.38 nM. With G11U G34A the figure was 6.7 nM; with G14A U61A, 30.3 nM; with G14A A15G, 6.1 nM. In the case of G14A A15C, the Kd worked out at 4.43 nM. For the variant G14A A15U, the equilibrium dissociation constant (Kd) is 5.39 nM. C13U C25G: the Kd is 4.69 nM. Under G11U A59U stands 48.9 nM. Regarding G11U A59G, the Kd is 17.7 nM. With C12G G54A the figure was 18.2 nM; with C13G C53U, 3.49 nM; with C13G C53G, 7.39 nM. Under C13U G26A stands 4.43 nM; under C12G U22C, 6.9 nM. With C12G U22G the figure was 5.79 nM; with C13U G34A, 6.99 nM. C12G A19G: the Kd amounted to 5.93 nM. For C13G G30A, the Kd turned out to be 4.93 nM.

Take C13G G30U: the Kd was found to be 6.03 nM.

With C13U C17U, the Kd was found to be 4 nM. For the variant C13U C17G, the Kd stood at 5.11 nM. With C12A the figure was 4.42 nM. In the case of C12U, the Kd is 4.54 nM. With C12G the figure was 5.44 nM. Under G14U A52U stands 15.8 nM; under C13U A24G, 5.12 nM; under C12G G48A, 9.02 nM.

For C13G G55A, the equilibrium dissociation constant (Kd) turned out to be 6.77 nM. For C13G G55U, the Kd is 7.38 nM. Take C13G G55C: the dissociation constant Kd came out at 7.94 nM. In the case of C13G G56U, the Kd stood at 4.87 nM. With C13G G56A the figure was 6.97 nM. With C13G C17G, the Kd is 4.68 nM. With C13G C17U the figure was 5.43 nM. As to C13G G54U, the Kd stood at 7.78 nM. Under C13G G54A stands 13.8 nM; under G14A G18A, 5.3 nM. Under G14A U41G stands 5.69 nM; under C13G G14A, 6.02 nM. With C13G G14C the figure was 7.7 nM; with C13G G14U, 5.85 nM. C13G U61C: the Kd worked out at 73.4 nM. With C13G U61A the figure was 38.3 nM; with C13G U61G, 7.74 nM; with C13U A19G, 6.42 nM. In the case of C13U A19U, the Kd came out at 5 nM. In the case of C12U G34A, the Kd came out at 5.3 nM. Under C12G A46G stands 44.8 nM; under G11U A21U, 5.9 nM; under G11U G32A, 6.15 nM. With G14A G30A, the Kd is 5.61 nM. G11U G14U: the Kd came out at 6.82 nM. Under G11U G14A stands 6.87 nM. With G11U C50U the figure was 17.7 nM; with C12U U41G, 6.2 nM.

With C13G A21U, the Kd turned out to be 5.52 nM. As to C13G A21G, the Kd was found to be 4.63 nM. Consider C12A A24G, for which the Kd worked out at 5.99 nM. With C13G C57U the figure was 6.43 nM; with G14C U29G, 5.67 nM.

With C12G G55U, the Kd was found to be 8.9 nM. With C12G G55A the figure was 7.66 nM; with C12U A31G, 6.76 nM.

As for C12G U41G, the Kd amounted to 5.67 nM. Under C12G A21U stands 6.04 nM; under C12G A21G, 7.12 nM; under C12A C13G, 5.33 nM. For the variant G14A C53U, the dissociation constant (Kd) is 4.16 nM. Under C12G G16U stands 7.23 nM.

Consider C13G A15G, for which the Kd was 6.03 nM. C13G A15U: the Kd came out at 6.13 nM.

As to C13G A31G, the Kd turned out to be 7.08 nM. With C13G A31U, the Kd was found to be 5.78 nM. With G11U G20A the figure was 5.7 nM; with G11U G20U, 7.02 nM; with G14A G16A, 6.86 nM. With G14A G16U the figure was 6.52 nM; with G11U C53U, 3.96 nM; with C12G A59G, 57.4 nM. With G11U G16A the figure was 6.06 nM; with G11U G16U, 6.7 nM.
